Data on five compounds can be found in ChEMBL document CHEMBL1129609, “Synthesis and antiviral activity evaluation of some new aminoadamantane derivatives. 2” (1996).

Molecules are shown by their SMILES. In brackets after ≈: the same amount, converted by molar mass.

Assay [1] has as its system Human immunodeficiency virus 2. The assay can be described thus: Antiviral activity against HIV-2 virus infected CEM cell lines. The format is functional, CCRF-CEM.
The subject of the next assay is CCRF-CEM. Briefly: Cytotoxicity against CEM cell lines. The format is functional. Conditions: Homo sapiens.
For assay [2], the system named is Human immunodeficiency virus 1. Briefly: Antiviral activity against HIV-1 virus infected CEM cell lines. Format: functional, CCRF-CEM.
The test system of assay [3] is Human alphaherpesvirus 1. The assay can be described thus: Antiviral activity against HSV-1 virus infected HEF cell lines. Format: functional. The method, boiled down:
(§1)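 Human embryonic fibroblasts, from embryonic lung or embryonic skin-muscle, infected with the virus. Endpoint is the minimum inhibitory concentration that reduces virus-induced cytopathicity by 50%. Values are averages of at least two separate experiments.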

The next assay relates to Human alphaherpesvirus 2. Briefly: Antiviral activity against HSV-2 virus infected HEF cell lines. Format: functional. The method, boiled down:
as §1

Assay [4] has as its system Human alphaherpesvirus 1. The assay can be described thus: Antiviral activity against TK-HSV-1 virus infected HEF cell lines. Format: functional. The method, boiled down: as §1
The test system of another assay is HEF. The assay can be described thus: Effects on cell morphology of HEF cell lines. The note with it: Homo sapiens. The format is functional. A digest of the protocol: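 Human embryonic skin-muscle fibroblasts were examined under the microscope for changes in normal cell morphology. The value is the minimum concentration causing a microscopically detectable alteration, averaged from at least two separate experiments.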

For the next assay, the system named is Vaccinia virus. The assay can be described thus: Antiviral activity against vaccinia virus infected HEF cell lines. The format is functional. Conditions: Orthopoxvirus vaccinia. The method, boiled down:
as §1

In another assay the test system is Enterovirus C. Briefly: Antiviral activity against polio 1 virus infected HeLa cell lines. Format: functional. A digest of the protocol: (§2)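 Vero (African green monkey kidney), HeLa (human epithelial) or HEL (human embryonic lung) cell monolayers infected with the virus. Readout is the minimum inhibitory concentration that reduces virus-induced cytopathicity by 50%. Values are averages of at least two separate experiments.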

For assay [5], the system named is Vesicular stomatitis virus. The assay can be described thus: Antiviral activity against vesicular stomatitis virus infected HeLa cell lines. The format is functional. The method, boiled down: as §2
The test system of assay [6] is Coxsackievirus B4. Briefly: Antiviral activity against Coxsackie B4 virus infected HeLa cell lines. The format is functional. The note with it: Enterovirus B. The method, boiled down: as §2
For the next assay, the system named is Human betaherpesvirus 5. Briefly: Antiviral activity against HCMV virus infected HEL cell lines. The format is functional. The method, boiled down:
as §2

For assay [7], the system named is Human alphaherpesvirus 3. Briefly: Antiviral activity against TK+VZV virus infected HEL cell lines. Format: functional. The method, boiled down:
as §2

Assay [8] deals with Human alphaherpesvirus 3. Briefly: Antiviral activity against TK-VZV virus infected HEL cell lines. Format: functional. A digest of the protocol: as §2
A further assay concerns HEL. Briefly: Inhibition of HEL cell proliferation. The note with it: Homo sapiens. Format: functional. A digest of the protocol:
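Human embryonic lung fibroblasts were used for the proliferation assay. The value is the concentration that reduces cell proliferation by 50%, averaged from at least two separate experiments.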

Assay [9] deals with MDCK. Briefly: Antiviral activity tested against influenza A,H1N1 virus infected MDCK cell lines. The format is functional. Conditions: Canis lupus familiaris.
Assay [10] is described as follows: Antiviral activity against influenza A,H3N2 virus infected MDCK cell lines. Format: functional.
The next assay relates to Influenza B virus. The assay can be described thus: Antiviral activity against influenza B virus infected MDCK cell lines. The format is functional.
Assay [11] concerns MDCK. The assay can be described thus: Antiviral activity of compound was tested against morphology virus infec+ted MDCK cell lines. Conditions: Canis lupus familiaris. The format is functional.
For the next assay, the system named is Semliki Forest virus. Briefly: Antiviral activity against Semliki forest virus infected Vero cell lines. The format is functional. The method, boiled down:
as §2

Assay [12] relates to Coxsackievirus B4. Briefly: Antiviral activity against Coxsackie B4 virus infected vero cell lines. Conditions: Enterovirus B. The format is functional. A digest of the protocol:
as §2

The next assay deals with Vero. The assay can be described thus: Effects on cell morphology of Vero cell lines. The format is functional. The note with it: Chlorocebus sabaeus. The method, boiled down:
(§3)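 HeLa (human epithelial) or Vero (African green monkey kidney) cells were examined under the microscope for changes in normal morphology. The value is the minimum concentration causing a detectable alteration, averaged from at least two separate experiments.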

Another assay concerns Human respirovirus 3. The assay can be described thus: Antiviral activity against parainfluenza 3 virus infected Vero cell lines. Format: functional. The method, boiled down: as §2
Assay [13] deals with Mammalian orthoreovirus 1. Briefly: Antiviral activity against Reo 1 virus infected vero cell lines. Format: functional. The method, boiled down: as §2
The test system of another assay is Sindbis virus. Briefly: Antiviral activity against sindbis virus infected Vero cell lines. Format: functional. A digest of the protocol: as §2
Assay [14] is described as follows: Antiviral activity against influenza A,H2N2 virus infected MDCK cell lines. The format is functional.
In a further assay the test system is HeLa. Briefly: Effects on cell morphology of HeLa cell lines. Format: functional. The note with it: Homo sapiens. The method, boiled down: as §3
The subject of assay [15] is Vesicular stomatitis virus. The assay can be described thus: Antiviral activity against vesicular stomatitis virus infected HEF cell lines. Format: functional. A digest of the protocol:
as §1

On to `CC(C)(C)C1CCCN1CC12CC3CC(CC(C3)C1)C2` (centres undefined), for which the MIC50 in [1] was over 40 µg/mL; with CCRF-CEM, 72 µg/mL (≈ 261 µM); in assay [2], over 40 µg/mL; against Human alphaherpesvirus 1 [3], over 100 µg/mL; against Human alphaherpesvirus 2, over 100 µg/mL; against Human alphaherpesvirus 1 [4] it was over 100 µg/mL. Moreover, the MIC50 was 200 µg/mL (≈ 726 µM) against HEF; over 100 µg/mL against Vaccinia virus; over 100 µg/mL in the assay on Enterovirus C; over 100 µg/mL in [5]; over 100 µg/mL in the assay on Coxsackievirus B4 [6]; over 50 µg/mL in the assay with Human betaherpesvirus 5. Besides, the MIC50 against Human alphaherpesvirus 3 [7] was 35 µg/mL (≈ 127 µM); against Human alphaherpesvirus 3 [8] it was 20 µg/mL (≈ 72.6 µM); against HEL, over 50 µg/mL; against MDCK [9] it was over 104 µg/mL; in assay [10], over 100 µg/mL; against Influenza B virus, over 100 µg/mL. Further, the MIC50 against MDCK [11] was over 250 µg/mL; with Semliki Forest virus it was over 200 µg/mL; against Coxsackievirus B4 [12], over 200 µg/mL; in the assay on Vero it was 400 µg/mL (≈ 1450 µM); in the assay on Human respirovirus 3 it was over 200 µg/mL; in assay [13], over 200 µg/mL. The MIC50 is over 200 µg/mL in the assay with Sindbis virus, over 100 µg/mL in [14], 200 µg/mL (≈ 726 µM) in the assay with HeLa and over 100 µg/mL in [15].
Regarding `Nc1nc2c(ncn2COC(CO)CO)c(=O)[nH]1` [GANCICLOVIR], the MIC50 against Human alphaherpesvirus 1 [3] was over 200 µg/mL; against Human alphaherpesvirus 2, 0.002 µg/mL (≈ 0.00784 µM); against Human alphaherpesvirus 1 [4] it was 0.02 µg/mL (≈ 0.0784 µM); with HEF, over 100 µg/mL; with Vaccinia virus, over 100 µg/mL; in the assay with Human betaherpesvirus 5, 0.7 µg/mL (≈ 2.74 µM). In assay [15], this compound gave an MIC50 of over 100 µg/mL.
`CCN1CCCC1C12CC3CC(CC(C3)C1)C2` (centres undefined): the MIC50 in assay [1] was over 40 µg/mL; with CCRF-CEM it was 115 µg/mL (≈ 493 µM); in assay [2], over 40 µg/mL; in the assay on Human alphaherpesvirus 1 [3] it was over 100 µg/mL; with Human alphaherpesvirus 2, over 100 µg/mL; in the assay with Human alphaherpesvirus 1 [4], over 100 µg/mL. Moreover, the MIC50 against HEF is 200 µg/mL (≈ 857 µM); against Vaccinia virus it was over 100 µg/mL; against Enterovirus C it was over 400 µg/mL; in assay [5], over 400 µg/mL; against Coxsackievirus B4 [6], over 400 µg/mL; in the assay on Human betaherpesvirus 5, over 50 µg/mL. Moreover, the MIC50 with Human alphaherpesvirus 3 [7] is over 50 µg/mL; in the assay with Human alphaherpesvirus 3 [8] it was over 50 µg/mL; against HEL it was over 50 µg/mL; with MDCK [9], over 34 µg/mL; in assay [10], 58 µg/mL (≈ 249 µM); against Influenza B virus, 60 µg/mL (≈ 257 µM). The MIC50 in the assay on MDCK [11] was 250 µg/mL (≈ 1070 µM); in the assay on Semliki Forest virus it was over 400 µg/mL; in the assay with Coxsackievirus B4 [12], over 400 µg/mL; in the assay with Vero, over 400 µg/mL; in the assay with Human respirovirus 3, over 400 µg/mL; in [13], over 400 µg/mL. Further, the MIC50 was over 400 µg/mL in the assay with Sindbis virus, over 14 µg/mL in assay [14], over 400 µg/mL in the assay on HeLa and over 100 µg/mL in assay [15].
Take `CC1(C)CCCN1CC12CC3CC(CC(C3)C1)C2`: the MIC50 is over 40 µg/mL in assay [1]; 99 µg/mL (≈ 400 µM) in the assay on CCRF-CEM; over 40 µg/mL in assay [2]; over 40 µg/mL against Human alphaherpesvirus 1 [3]; over 40 µg/mL against Human alphaherpesvirus 2; over 40 µg/mL in the assay with Human alphaherpesvirus 1 [4]. Besides, the MIC50 was 100 µg/mL (≈ 404 µM) with HEF; over 40 µg/mL against Vaccinia virus; over 200 µg/mL against Enterovirus C; 100 µg/mL (≈ 404 µM) in assay [5]; over 200 µg/mL with Coxsackievirus B4 [6]; over 50 µg/mL in the assay on Human betaherpesvirus 5. For the same compound, the MIC50 with Human alphaherpesvirus 3 [7] is over 50 µg/mL; in the assay on Human alphaherpesvirus 3 [8], over 50 µg/mL; in the assay on HEL it was over 50 µg/mL; in the assay with MDCK [9], over 150 µg/mL; in [10], over 87 µg/mL; with Influenza B virus it was over 100 µg/mL. The MIC50 in the assay on MDCK [11] was over 250 µg/mL; in the assay on Semliki Forest virus it was over 200 µg/mL; with Coxsackievirus B4 [12] it was over 200 µg/mL; against Vero, over 400 µg/mL; with Human respirovirus 3, over 200 µg/mL; in assay [13], over 200 µg/mL. The MIC50 against Sindbis virus is over 200 µg/mL; in [14], 35 µg/mL (≈ 141 µM); in the assay with HeLa it was over 400 µg/mL; in [15] it was over 40 µg/mL.
Take `CN1CCCC1C12CC3CC(CC(C3)C1)C2` (centres undefined): the MIC50 is over 40 µg/mL in assay [1]; 120 µg/mL (≈ 547 µM) against CCRF-CEM; over 40 µg/mL in [2]; over 100 µg/mL in the assay with Human alphaherpesvirus 1 [3]; over 100 µg/mL against Human alphaherpesvirus 2; over 100 µg/mL against Human alphaherpesvirus 1 [4]. Moreover, the MIC50 with HEF was 200 µg/mL (≈ 912 µM); with Vaccinia virus, over 100 µg/mL; against Enterovirus C it was over 400 µg/mL; in assay [5] it was over 400 µg/mL; in the assay on Coxsackievirus B4 [6], over 400 µg/mL; against Human betaherpesvirus 5, over 50 µg/mL. Also, the MIC50 against Human alphaherpesvirus 3 [7] was over 50 µg/mL; with Human alphaherpesvirus 3 [8], over 50 µg/mL; against HEL it was over 50 µg/mL; against MDCK [9], over 34 µg/mL; in [10], 60 µg/mL (≈ 274 µM); against Influenza B virus, 60 µg/mL (≈ 274 µM). The MIC50 is 250 µg/mL (≈ 1140 µM) in the assay on MDCK [11]; over 400 µg/mL against Semliki Forest virus; over 400 µg/mL against Coxsackievirus B4 [12]; over 400 µg/mL with Vero; over 400 µg/mL with Human respirovirus 3; over 400 µg/mL in [13]. The MIC50 is over 400 µg/mL against Sindbis virus, 16.5 µg/mL (≈ 75.2 µM) in assay [14], over 400 µg/mL in the assay on HeLa and over 100 µg/mL in assay [15].
